Measurements as given in ChEMBL document CHEMBL2346503, “Synthesis and evaluation of novel (18)F-labeled spirocyclic piperidine derivatives as σ1 receptor ligands for positron emission tomography imaging” (J Med Chem, 2013).

Columns and labels:
Liver [1] = test: Biodistribution in ICR mouse liver at 370 kBq, iv after 60 mins by gamma-counting analysis in presence of haloperidol relative to control; type: ADME, organism-based; details: in vivo, 1 h
In short: (§1)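 Male ICR mice (n = 5) got saline or haloperidol (0.1 mL, 1.0 mg/kg) via tail vein 5 min before 370 kBq tracer iv. Tissues were taken 60 min later and γ-counted as %ID/g (intestine as %ID/organ). Control and blocked groups were compared by two-tailed independent Student's t test, p ≤ 0.05.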

Brain [2] = test: Biodistribution in ICR mouse brain at 370 kBq, iv after 60 mins by gamma-counting analysis in presence of haloperidol relative to control; type: ADME, organism-based; details: in vivo, 1 h; in short: as §1
[3] = Lipophilicity, log D of the compound at pH 7.4 by shake flask method; type: physicochemical; details: buffer
In short: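 Shake flask: radiotracer (370 kBq) in 3 mL 1-octanol plus 3 mL 0.05 M sodium phosphate buffer pH 7.4, vortexed 3 min at room temperature, then centrifuged. Both phases were gamma-counted and log D = log(cpm/mL octanol ÷ cpm/mL buffer). The octanol layer was repartitioned until values were consistent. Triplicate, repeated three times.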

Bone [4] = test: Biodistribution in ICR mouse bone at 370 kBq, iv after 60 mins by gamma-counting analysis in presence of haloperidol relative to control; type: ADME, organism-based, Bone element; details: in vivo, 1 h; in short: as §1
Heart [5] = test: Biodistribution in ICR mouse heart at 370 kBq, iv after 120 mins by gamma-counting analysis; type: ADME, organism-based; details: in vivo, 2 h
In short: (§2)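 Male ICR mice (n = 5 per group) got 370 kBq tracer in 0.1 mL saline by iv injection. They were decapitated at 2, 30, 60 or 120 min, and organs were weighed and γ-counted. %ID/g was found against diluted aliquots of the injected dose, decay-corrected, and given as mean ± SD.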

Bone [6] = test: Biodistribution in ICR mouse bone at 370 kBq, iv after 30 mins by gamma-counting analysis; type: ADME, organism-based, Bone element; details: in vivo, 0.5 h; in short: as §2
Blood [7] = test: Biodistribution in ICR mouse blood at 370 kBq, iv after 30 mins by gamma-counting analysis; type: ADME, organism-based; details: in vivo, 0.5 h; in short: as §2
Spleen [8] = test: Biodistribution in ICR mouse spleen at 370 kBq, iv after 120 mins by gamma-counting analysis; type: ADME, organism-based; details: in vivo, 2 h
In short: (§3)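 Male ICR mice, n = 5 per time point, given the radiotracer in saline (370 kBq, 0.1 mL) by intravenous injection. Killed by decapitation at 2, 30, 60 or 120 min. Organs were excised, weighed and gamma-counted with decay correction. Uptake is expressed as % injected dose per gram of wet tissue against diluted standards of the injected material; stomach and intestine are expressed as % injected dose per organ. Mean ± SD.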

Lung [9] = test: Biodistribution in ICR mouse lung at 370 kBq, iv after 120 mins by gamma-counting analysis; type: ADME, organism-based; details: in vivo, 2 h; in short: as §2
Lung [10] = test: Biodistribution in ICR mouse lung at 370 kBq, iv after 2 mins by gamma-counting analysis; type: ADME, organism-based; details: in vivo; in short: as §2
Blood [11] = test: Biodistribution in ICR mouse blood at 370 kBq, iv after 120 mins by gamma-counting analysis; type: ADME, organism-based; details: in vivo, 2 h; in short: as §2
Muscle tissue [12] = test: Biodistribution in ICR mouse muscle at 370 kBq, iv after 60 mins by gamma-counting analysis in presence of haloperidol relative to control; type: ADME, organism-based; details: in vivo, 1 h
In short: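 Male ICR mice, n = 5 per group, received saline (0.1 mL) or haloperidol (0.1 mL, 1.0 mg/kg) via tail vein 5 min before the radiotracer (370 kBq, 0.1 mL, iv). Killed by decapitation at 60 min. Tissues were excised, weighed and gamma-counted. Values are % ID/g (stomach as % ID/organ) and percent change versus saline controls, compared by two-tailed independent Student's t test, p ≤ 0.05.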

Blood [13] = test: Biodistribution in ICR mouse blood at 370 kBq, iv after 2 mins by gamma-counting analysis; type: ADME, organism-based; details: in vivo; in short: as §2
Kidney [14] = test: Biodistribution in ICR mouse kidney at 370 kBq, iv after 120 mins by gamma-counting analysis; type: ADME, organism-based; details: in vivo, 2 h; in short: as §2
Brain [15] = test: Biodistribution in ICR mouse brain at 370 kBq, iv after 120 mins by gamma-counting analysis; type: ADME, organism-based; details: in vivo, 2 h; in short: as §2
Heart [16] = test: Biodistribution in ICR mouse heart at 370 kBq, iv after 2 mins by gamma-counting analysis; type: ADME, organism-based; details: in vivo; in short: as §2
Lung [17] = test: Biodistribution in ICR mouse lung at 370 kBq, iv after 30 mins by gamma-counting analysis; type: ADME, organism-based; details: in vivo, 0.5 h; in short: as §2
Muscle tissue [18] = test: Biodistribution in ICR mouse muscle at 370 kBq, iv after 30 mins by gamma-counting analysis; type: ADME, organism-based; details: in vivo, 0.5 h; in short: as §3
Kidney [19] = test: Biodistribution in ICR mouse kidney at 370 kBq, iv after 60 mins by gamma-counting analysis; type: ADME, organism-based; details: in vivo, 1 h; in short: as §2
Blood [20] = test: Biodistribution in ICR mouse blood at 370 kBq, iv after 60 mins by gamma-counting analysis; type: ADME, organism-based; details: in vivo, 1 h; in short: as §2
Stomach = test: Biodistribution in ICR mouse stomach assessed per organ at 370 kBq, iv after 120 mins by gamma-counting analysis; type: ADME, organism-based; details: in vivo, 2 h; in short: as §3
Spleen [21] = test: Biodistribution in ICR mouse spleen at 370 kBq, iv after 60 mins by gamma-counting analysis; type: ADME, organism-based; details: in vivo, 1 h; in short: as §3
Heart [22] = test: Biodistribution in ICR mouse heart at 370 kBq, iv after 60 mins by gamma-counting analysis; type: ADME, organism-based; details: in vivo, 1 h; in short: as §2
Muscle tissue [23] = test: Biodistribution in ICR mouse muscle at 370 kBq, iv after 2 mins by gamma-counting analysis; type: ADME, organism-based; details: in vivo; in short: as §3
Bone [24] = test: Biodistribution in ICR mouse bone at 370 kBq, iv after 120 mins by gamma-counting analysis; type: ADME, organism-based, Bone element; details: in vivo, 2 h; in short: as §2
Bone [25] = test: Biodistribution in ICR mouse bone at 370 kBq, iv after 60 mins by gamma-counting analysis; type: ADME, organism-based, Bone element; details: in vivo, 1 h; in short: as §2
[26] = Ratio of drug uptake from ICR mouse brain to blood after 60 mins; type: ADME, tissue-based; details: brain and blood
Liver [27] = test: Biodistribution in ICR mouse liver at 370 kBq, iv after 30 mins by gamma-counting analysis; type: ADME, organism-based; details: in vivo, 0.5 h; in short: as §2
Intestine [28] = test: Biodistribution in ICR mouse intestine assessed per organ at 370 kBq, iv after 2 mins by gamma-counting analysis; type: ADME, organism-based; details: in vivo
In short: (§4)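 Male ICR mice (n = 5) got 370 kBq iv in 0.1 mL saline and were decapitated at 2, 30, 60 or 120 min. Whole intestine was γ-counted and expressed as percent injected dose per organ, decay-corrected, mean ± SD.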

Brain [29] = test: Biodistribution in ICR mouse brain at 370 kBq, iv after 30 mins by gamma-counting analysis; type: ADME, organism-based; details: in vivo, 0.5 h; in short: as §2
Intestine [30] = test: Biodistribution in ICR mouse intestine assessed per organ at 370 kBq, iv after 30 mins by gamma-counting analysis; type: ADME, organism-based; details: in vivo, 0.5 h; in short: as §4
Liver [31] = test: Biodistribution in ICR mouse liver at 370 kBq, iv after 120 mins by gamma-counting analysis; type: ADME, organism-based; details: in vivo, 2 h; in short: as §2
Brain [32] = test: Biodistribution in ICR mouse brain at 370 kBq, iv after 60 mins by gamma-counting analysis; type: ADME, organism-based; details: in vivo, 1 h; in short: as §2
Lung [33] = test: Biodistribution in ICR mouse lung at 370 kBq, iv after 60 mins by gamma-counting analysis; type: ADME, organism-based; details: in vivo, 1 h; in short: as §3
Brain [34] = test: Biodistribution in ICR mouse brain at 370 kBq, iv after 2 mins by gamma-counting analysis; type: ADME, organism-based; details: in vivo; in short: as §2
Liver [35] = test: Biodistribution in ICR mouse liver at 370 kBq, iv after 2 mins by gamma-counting analysis; type: ADME, organism-based; details: in vivo; in short: as §2
Spleen [36] = test: Biodistribution in ICR mouse spleen at 370 kBq, iv after 2 mins by gamma-counting analysis; type: ADME, organism-based; details: in vivo; in short: as §3
Muscle tissue [37] = test: Biodistribution in ICR mouse muscle at 370 kBq, iv after 60 mins by gamma-counting analysis; type: ADME, organism-based; details: in vivo, 1 h; in short: as §3

Drug uptake (Liver [1]) [%] | Drug uptake (Brain [2]) [%] | logD [3] | Drug uptake (Bone [4]) [%] | Drug uptake (Heart [5]) [% ID/g] | Drug uptake (Bone [6]) [% ID/g] | Drug uptake (Blood [7]) [% ID/g] | Drug uptake (Spleen [8]) [% ID/g] | Drug uptake (Lung [9]) [% ID/g] | Drug uptake (Lung [10]) [% ID/g] | Drug uptake (Blood [11]) [% ID/g] | Drug uptake (Muscle tissue [12]) [%] | Drug uptake (Blood [13]) [% ID/g] | Drug uptake (Kidney [14]) [% ID/g] | Drug uptake (Brain [15]) [% ID/g] | Drug uptake (Heart [16]) [% ID/g] | Drug uptake (Lung [17]) [% ID/g] | Drug uptake (Muscle tissue [18]) [% ID/g] | Drug uptake (Kidney [19]) [% ID/g] | Drug uptake (Blood [20]) [% ID/g] | SMILES | also measured
-64 | -58 | 2.41 | 18 | 8.54 | 3.3 | 0.72 | 9.09 | 16.2 | 47.91 | 1.2 | -20 | 1.71 | 9.55 | 8.99 | 21.71 | 25.89 | 4.59 | 10.87 | 0.8 | [18F]CCOc1ccc(CN2CCC3(CC2)OCc2ccccc23)cc1 | Drug uptake (Stomach): 0.89 %ID; Drug uptake (Spleen [21]): 8.52 % ID/g; Drug uptake (Heart [22]): 10.74 % ID/g; Drug uptake (Muscle tissue [23]): 5.45 % ID/g; Drug uptake (Bone [24]): 6.13 % ID/g; Drug uptake (Bone [25]): 4.27 % ID/g; Kp at 1 h [26]: 11.4; Drug uptake (Liver [27]): 15.3 % ID/g; Drug uptake (Intestine [28]): 6.62 %ID; Drug uptake (Brain [29]): 9.32 % ID/g; Drug uptake (Intestine [30]): 8.02 %ID; Drug uptake (Liver [31]): 13.6 % ID/g; Drug uptake (Brain [32]): 9.1 % ID/g; Drug uptake (Lung [33]): 25.21 % ID/g; Drug uptake (Brain [34]): 8.07 % ID/g; Drug uptake (Liver [35]): 8.46 % ID/g; Drug uptake (Spleen [36]): 4.84 % ID/g; Drug uptake (Muscle tissue [37]): 4.41 % ID/g
-36 | -16 | 1.9 | -26 | 3.25 | 4.1 | 2.96 | 3.91 | 3.16 | 20.68 | 3.52 | 17 | 1.97 | 3.96 | 3.91 | 7.69 | 4.46 | 2.42 | 4.37 | 3.35 | [18F]CCOCCOCCOc1ccc(CN2CCC3(CC2)OCc2ccccc23)cc1 | Drug uptake (Stomach): 2.03 %ID; Drug uptake (Spleen [21]): 5.43 % ID/g; Drug uptake (Heart [22]): 3.43 % ID/g; Drug uptake (Muscle tissue [23]): 3.22 % ID/g; Drug uptake (Bone [24]): 5.28 % ID/g; Drug uptake (Bone [25]): 4.51 % ID/g; Kp at 1 h [26]: 1.4; Drug uptake (Liver [27]): 8.67 % ID/g; Drug uptake (Intestine [28]): 6.21 %ID; Drug uptake (Brain [29]): 5.2 % ID/g; Drug uptake (Intestine [30]): 6.72 %ID; Drug uptake (Liver [31]): 4.14 % ID/g; Drug uptake (Brain [32]): 4.63 % ID/g; Drug uptake (Lung [33]): 3.73 % ID/g; Drug uptake (Brain [34]): 5.79 % ID/g; Drug uptake (Liver [35]): 5.83 % ID/g; Drug uptake (Spleen [36]): 5.35 % ID/g; Drug uptake (Muscle tissue [37]): 2.64 % ID/g
